Tested on: HEK-293T
Assay: Multiplex assay against HEK293T
Format: toxicity, cell-based
Conditions: human
Procedure, shortened: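 Four dyes were applied at seeding to live cells: Hoechst33342, BioTracker Green Microtubule Cytoskeleton Dye, MitoTracker Red and Annexin V Alexa Fluor 680. Imaging after compound addition used a CQ1 microscope at 37°C and 5% CO2. CellPathfinder machine-learning gating then sorted cells into Hoechst high-intensity objects or normal cells, normal cells into healthy, pyknosed or fragmented nuclei, and pyknosed cells into mitotic or apoptotic, with tubulin, mitochondrial-mass and membrane-permeability phenotypes given as per cents of healthy-nucleus cells.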

[1] = 12 h, 1 µM, compound concentration 1 uM, replicate 1
[2] = 12 h, 1 µM, compound concentration 1 uM, replicate 2
[3] = 12 h, 10 µM, compound concentration 10 uM, replicate 1
[4] = 12 h, 10 µM, compound concentration 10 uM, replicate 2
[5] = 24 h, 1 µM, compound concentration 1 uM, replicate 1
[6] = 24 h, 1 µM, compound concentration 1 uM, replicate 2
[7] = 24 h, 10 µM, compound concentration 10 uM, replicate 1
[8] = 24 h, 10 µM, compound concentration 10 uM, replicate 2
[9] = 48 h, 1 µM, compound concentration 1 uM, replicate 1
[10] = 48 h, 1 µM, compound concentration 1 uM, replicate 2
[11] = 48 h, 10 µM, compound concentration 10 uM, replicate 1
[12] = 48 h, 10 µM, compound concentration 10 uM, replicate 2

## CCCCCC(O)/C=C/[C@H]1C(=O)CC(O)C1C/C=C\CCCC(=O)O (stereo not given in full)
[1]
  Population Apoptotic (%): 29%
  Population Fragmented Nuclei (%): 8%
  Population Healthy Nuclei (%): 80%
  Population Hoechst High Intensity Objects (%): 8%
  Population Membrane Permeable-Phenotype (%): 0%
  Population Mitochondria Different-Phenotype (%): 44%
  Population Mitotic Cells (%): 70%
  Population Normal (%): 91%
  Population Pyknosed Nuclei (%): 11%
  Population Tubulin-Different-Phenotype (%): 23%
  Total Cell Count: 409
[2]
  Population Apoptotic (%): 39%
  Population Fragmented Nuclei (%): 7%
  Population Healthy Nuclei (%): 83%
  Population Hoechst High Intensity Objects (%): 6%
  Population Mitochondria Different-Phenotype (%): 56%
  Population Mitotic Cells (%): 60%
  Population Normal (%): 93%
  Population Pyknosed Nuclei (%): 9%
  Population Tubulin-Different-Phenotype (%): 20%
  Total Cell Count: 383
[3]
  Population Apoptotic (%): 48%
  Population Fragmented Nuclei (%): 6%
  Population Healthy Nuclei (%): 79%
  Population Hoechst High Intensity Objects (%): 9%
  Population Membrane Permeable-Phenotype (%): 0%
  Population Mitochondria Different-Phenotype (%): 48%
  Population Mitotic Cells (%): 51%
  Population Normal (%): 90%
  Population Pyknosed Nuclei (%): 14%
  Population Tubulin-Different-Phenotype (%): 31%
  Total Cell Count: 409
[4]
  Population Apoptotic (%): 54%
  Population Healthy Nuclei (%): 77%
  Population Hoechst High Intensity Objects (%): 7%
  Population Mitochondria Different-Phenotype (%): 59%
  Population Mitotic Cells (%): 46%
  Population Normal (%): 92%
  Population Pyknosed Nuclei (%): 15%
  Population Tubulin-Different-Phenotype (%): 25%
  Total Cell Count: 343
[5]
  Population Apoptotic (%): 40%
  Population Fragmented Nuclei (%): 8%
  Population Healthy Nuclei (%): 83%
  Population Hoechst High Intensity Objects (%): 3%
  Population Membrane Permeable-Phenotype (%): 1%
  Population Mitochondria Different-Phenotype (%): 22%
  Population Mitotic Cells (%): 59%
  Population Normal (%): 96%
  Population Pyknosed Nuclei (%): 8%
  Population Tubulin-Different-Phenotype (%): 11%
  Total Cell Count: 611
[6]
  Population Apoptotic (%): 44%
  Population Fragmented Nuclei (%): 7%
  Population Healthy Nuclei (%): 84%
  Population Hoechst High Intensity Objects (%): 7%
  Population Membrane Permeable-Phenotype (%): 0%
  Population Mitochondria Different-Phenotype (%): 41%
  Population Mitotic Cells (%): 55%
  Population Normal (%): 92%
  Population Pyknosed Nuclei (%): 7%
  Population Tubulin-Different-Phenotype (%): 14%
  Total Cell Count: 492
[7]
  Population Apoptotic (%): 27%
  Population Fragmented Nuclei (%): 10%
  Population Healthy Nuclei (%): 75%
  Population Hoechst High Intensity Objects (%): 4%
  Population Membrane Permeable-Phenotype (%): 0%
  Population Mitochondria Different-Phenotype (%): 29%
  Population Mitotic Cells (%): 72%
  Population Normal (%): 95%
  Population Pyknosed Nuclei (%): 13%
  Population Tubulin-Different-Phenotype (%): 16%
  Total Cell Count: 523
[8]
  Population Apoptotic (%): 44%
  Population Fragmented Nuclei (%): 9%
  Population Healthy Nuclei (%): 77%
  Population Hoechst High Intensity Objects (%): 9%
  Population Mitochondria Different-Phenotype (%): 50%
  Population Mitotic Cells (%): 55%
  Population Normal (%): 90%
  Population Tubulin-Different-Phenotype (%): 21%
  Total Cell Count: 388
[9]
  Population Apoptotic (%): 29%
  Population Fragmented Nuclei (%): 12%
  Population Healthy Nuclei (%): 79%
  Population Hoechst High Intensity Objects (%): 1%
  Population Membrane Permeable-Phenotype (%): 1%
  Population Mitochondria Different-Phenotype (%): 20%
  Population Mitotic Cells (%): 70%
  Population Normal (%): 98%
  Population Pyknosed Nuclei (%): 7%
  Population Tubulin-Different-Phenotype (%): 8%
  Total Cell Count: 864
[10]
  Population Apoptotic (%): 30%
  Population Fragmented Nuclei (%): 13%
  Population Healthy Nuclei (%): 81%
  Population Hoechst High Intensity Objects (%): 3%
  Population Membrane Permeable-Phenotype (%): 2%
  Population Mitochondria Different-Phenotype (%): 19%
  Population Mitotic Cells (%): 69%
  Population Normal (%): 96%
  Population Pyknosed Nuclei (%): 5%
  Population Tubulin-Different-Phenotype (%): 7%
  Total Cell Count: 775
[11]
  Population Apoptotic (%): 22%
  Population Fragmented Nuclei (%): 12%
  Population Healthy Nuclei (%): 79%
  Population Hoechst High Intensity Objects (%): 1%
  Population Membrane Permeable-Phenotype (%): 0%
  Population Mitochondria Different-Phenotype (%): 17%
  Population Mitotic Cells (%): 77%
  Population Normal (%): 98%
  Population Pyknosed Nuclei (%): 8%
  Population Tubulin-Different-Phenotype (%): 7%
  Total Cell Count: 815
[12]
  Population Apoptotic (%): 51%
  Population Fragmented Nuclei (%): 10%
  Population Healthy Nuclei (%): 80%
  Population Hoechst High Intensity Objects (%): 3%
  Population Mitochondria Different-Phenotype (%): 26%
  Population Mitotic Cells (%): 48%
  Population Normal (%): 96%
  Population Tubulin-Different-Phenotype (%): 8%
  Total Cell Count: 544

— ChEMBL document CHEMBL5058577, “EUbOPEN Chemogenomics Library 2 (Multiplex)” (2022)
